Counter-ions that a name gives are not always drawn.
How the values were obtained:
[1] = tested on: HC11 cells; assay: In vitro cytotoxicity, CCK-8 assay; format: cell-based, mouse; details: concentrations up to 50 μM, three days
Method in brief: (§1)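 4T1 and HC11 cells were grown in RPMI-1640 with 10% FBS at 37 °C and 5% CO2. Cells were exposed to the azido-sugar test compound at 0–50 μM for 3 days. Viability was read by CCK-8.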

[2] = tested on: 4T1 cells; assay: In vitro cytotoxicity, CCK-8 assay; format: cell-based, murine; details: concentrations up to 50 μM, three days
Method in brief: as §1

[3] = tested on: 4T1 tumor-bearing mice; assay: In vivo MR-T1 mapping imaging; design: species or system BALB/c mice; details: by 3 h post-injection, 1 mg/kg i.v., n = 3
Method in brief: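 4T1 flank tumors were raised in female BALB/c mice (1.0 × 10^6 cells s.c.), n = 3 per group. The click group received azido-sugar 40 mg/kg i.p. once daily for 3 days; the other groups received PBS. Mice were then injected i.v. with 150 μL (1 mg/kg) of Gd probe or Gd-DOTA. T1 mapping was done before injection and at 1, 2, 3 and 4 h, and tumor 1/T1 values were quantified.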

[4] = tested on: DCs from TDLNs; assay: DC maturation in TDLNs by flow cytometry; format: in vivo, BALB/c mice; details: mean ± SD, n = 5
Method in brief: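 Female BALB/c mice (5–6 weeks) received 1.0 × 10^6 4T1 cells s.c. in the flank. Once tumors reached ~150 mm3, click groups got azido-sugar 40 mg/kg i.p. daily for 3 days and others got PBS. All groups then received 5 mg/kg i.v. every 7 days (n = 5). TDLNs were digested with collagenase IV (37 °C, 1 h) and strained at 70 μm. Mature DCs were gated CD40+CD80+MHC II+CCR7+. Mean ± SD reported.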

[5] = tested on: PD-L1; details: DOX treatment; ref [41], [42]; cited from earlier work
[6] = tested on: 4T1 tumor-bearing mice; assay: Treatment-related toxicity; format: in vivo, BALB/c mice; details: 5 mg/kg
Method in brief: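 Female BALB/c mice bearing ~150 mm3 s.c. 4T1 tumors were split into 5 groups (n = 5). Click groups were pretreated with azido-sugar 40 mg/kg i.p. daily for 3 days; others received PBS. Treatments at 5 mg/kg i.v. were given every 7 days. Body weight was recorded every 2 days for 14 days. Major organs were fixed in 4% paraformaldehyde, paraffin-embedded, and H&E stained.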

In the case of `CC(=O)OC[C@H]1OC(OC(C)=O)[C@@H](NC(=O)CN=[N+]=[N-])[C@@H](OC(C)=O)[C@@H]1OC(C)=O` (stereo partly shown) [Ac4ManNAz, tetraacetyl-N-azidoacetylmannosamine], the “Cytotoxicity to HC11 cells” value [1] is reported as “no significant harm” and the “Cytotoxicity to 4T1 cells” value [2] is reported as “no significant harm”.

In the case of `O=C([O-])CN1CCN(CC(=O)[O-])CCN(CC(=O)[O-])CCN(CC(=O)[O-])CC1.[Gd+3]` [Gd-DOTA], the “Tumor MR signal” value [3] is reported as “returned to baseline levels”.

In the case of `COc1cccc2c1C(=O)c1c(O)c3c(c(O)c1C2=O)C[C@@](O)(C(=O)CO)C[C@@H]3O[C@H]1C[C@H](N)[C@H](O)[C@H](C)O1` [DOX, Doxorubicin hydrochloride], the “MHC-II expression in TDLNs” value [4] is given as 45.04 ± 1.85%, the “PD-L1 expression of 4T1 cells” value [5] is given as “elevation in PD-L1 expression” and the Body weight change ([6]; measured every two days for 14 days, n = 5) is given as “severe weight loss”. The “H&E analyses on major organs compared to PBS-treated mice” value ([6]; end of antitumor study) was “substantial damage”.
